In ChEMBL document CHEMBL1155078, “From phenothiazine to 3-phenyl-1,4-benzothiazine derivatives as inhibitors of the Staphylococcus aureus NorA multidrug efflux pump” (J Med Chem, 2008):
≈ marks a conversion by molar mass, not a printed value. One block for each compound: values may come before it. Calls of active or inactive are those of the source. The calls are words filed in the database; no cut-off is given here.

Legend:
[1] = target: T1, Quinolone resistance protein NorA (Staphylococcus aureus) (UniProt P0A0J7); assay: Inhibition of NorA in Staphylococcus aureus ATCC 25923 assessed as fold reduction of ciprofloxacin MIC at 25 ug/mL by microdilution technique
T1 sequence (whole entry): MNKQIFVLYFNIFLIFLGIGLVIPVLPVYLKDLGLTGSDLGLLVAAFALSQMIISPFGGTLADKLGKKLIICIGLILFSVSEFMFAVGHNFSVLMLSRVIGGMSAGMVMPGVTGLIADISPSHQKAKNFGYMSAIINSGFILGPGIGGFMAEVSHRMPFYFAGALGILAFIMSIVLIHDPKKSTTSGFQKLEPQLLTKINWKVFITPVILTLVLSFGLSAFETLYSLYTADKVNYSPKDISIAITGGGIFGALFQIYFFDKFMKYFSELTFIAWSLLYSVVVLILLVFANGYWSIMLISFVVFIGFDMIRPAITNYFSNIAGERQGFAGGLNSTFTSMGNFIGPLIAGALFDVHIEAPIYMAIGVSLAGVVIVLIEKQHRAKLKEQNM
Procedure, shortened: (§1)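 Ciprofloxacin MICs were measured in duplicate by broth microdilution following CLSI guidelines. They were determined alone and with scalar dilutions of freshly prepared test compound, which was added at the fixed concentration stated in the line. The result is the fold decrease in the ciprofloxacin MIC when compound is present.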

[2] = target: T1, Quinolone resistance protein NorA (Staphylococcus aureus); assay: Inhibition of NorA deficient Staphylococcus aureus K1902 assessed as fold reduction of ciprofloxacin MIC at 25 ug/mL by microdilution technique
[3] = target: T1, Quinolone resistance protein NorA (Staphylococcus aureus); assay: Inhibition of NorA overexpressing Staphylococcus aureus K2378 assessed as fold reduction of ciprofloxacin MIC at 25 ug/mL by microdilution technique; procedure, shortened: as §1
Staphylococcus aureus [4] = assay: Antibacterial activity against wild type Staphylococcus aureus ATCC 25923 by microdilution technique; assay type: functional
Procedure, shortened: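 MICs determined in duplicate by broth microdilution following CLSI guidelines.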

[5] = Lipophilicity, log P of the compound; assay type: physicochemical; conditions: octanol/water
Staphylococcus aureus [6] = assay: Antibacterial activity against Staphylococcus aureus K1199B at 50 uM by microdilution technique; assay type: functional, organism-based
[7] = target: T1, Quinolone resistance protein NorA (Staphylococcus aureus); assay: Inhibition of NorA pump-mediated ethidium bromide efflux in Staphylococcus aureus K1199B at 50 uM by fluorimetric analysis
Procedure, shortened: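 Loss of ethidium bromide from norA-overexpressing S. aureus SA-1199B measured fluorometrically with test agent at 50 µM. Run in duplicate; read-out is the mean total efflux over a 5 min time course.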

[8] = target: T1, Quinolone resistance protein NorA (Staphylococcus aureus); assay: Inhibition of NorA overexpressing Staphylococcus aureus K2378 assessed as fold reduction of ciprofloxacin MIC at 12.5 ug/mL by microdilution technique; procedure, shortened: as §1
[9] = target: T1, Quinolone resistance protein NorA (Staphylococcus aureus); assay: Inhibition of NorA overexpressing Staphylococcus aureus K2378 assessed as fold reduction of ciprofloxacin MIC at 6.25 ug/mL by microdilution technique; procedure, shortened: as §1
[10] = target: T1, Quinolone resistance protein NorA (Staphylococcus aureus); assay: Inhibition of NorA deficient Staphylococcus aureus K1902 assessed as fold reduction of ciprofloxacin MIC at 12.5 ug/mL by microdilution technique
Staphylococcus aureus [11] = assay: Antibacterial activity against norA deficient Staphylococcus aureus K2378 by microdilution technique
Staphylococcus aureus [12] = assay: Antibacterial activity against norA expressing Staphylococcus aureus K1902 by microdilution technique
Staphylococcus aureus [13] = assay: microbe, parasite or virus in culture; conditions: ATCC 25923

Compound: COC(=O)[C@H]1[C@H]2C[C@@H]3c4[nH]c5cc(OC)ccc5c4CCN3C[C@H]2C[C@@H](OC(=O)c2cc(OC)c(OC)c(OC)c2)[C@@H]1OC [RESERPINE]
- fold change (FC) [1]: 2
- fold change (FC) [2]: 2
- fold change (FC) [3]: 4
- MIC (Staphylococcus aureus [4]): 128 µg/mL (≈ 210 µM)
- logP [5]: 4

Compound: CCCOc1ccc(C2=Nc3ccccc3SC2)cc1
- fold change (FC) [1]: > 8
- Activity (Staphylococcus aureus [6]): inactive
- fold change (FC) [3]: 4
- inhibition [7]: 84.7%
- MIC (Staphylococcus aureus [4]): 128 µg/mL (≈ 452 µM)
- logP [5]: 4

Compound: O=S1(=O)C=C(c2ccccc2)Nc2ccccc21
- fold change (FC) [1]: 2
- fold change (FC) [3]: 2
- MIC (Staphylococcus aureus [4]): 128 µg/mL (≈ 497 µM)

Compound: CC(C)CCOc1ccc(C2=Nc3ccccc3SC2)cc1
- fold change (FC) [1]: 4
- Activity (Staphylococcus aureus [6]): inactive
- fold change (FC) [3]: 2
- inhibition [7]: 16.9%
- MIC (Staphylococcus aureus [4]): > 128 µg/mL

Compound: Clc1ccc(C2=Nc3ccccc3SC2)cc1
- fold change (FC) [1]: 4
- fold change (FC) [2]: 4
- fold change (FC) [3]: 4
- MIC (Staphylococcus aureus [4]): 64 µg/mL (≈ 246 µM)

- fold change (FC) [1]: 8
- inhibition [7]: 0%
- MIC (Staphylococcus aureus [4]): > 512 µg/mL
- logP [5]: 3
Compound: c1ccc(C2=Nc3ccccc3SC2)cc1
- Activity (Staphylococcus aureus [6]): inactive

Compound: FC(F)(F)c1ccc2c(c1)N=C(c1ccccc1)CS2
- fold change (FC) [8]: 16
- fold change (FC) [1]: 2
- Activity (Staphylococcus aureus [6]): inactive
- fold change (FC) [3]: 16
- inhibition [7]: 8.4%
- fold change (FC) [9]: 4
- MIC (Staphylococcus aureus [4]): 32 µg/mL (≈ 109 µM)

Compound: CN(C)CCCN1c2ccccc2Sc2ccc(Cl)cc21 [CHLORPROMAZINE]
- fold change (FC) [2]: > 4
- fold change (FC) [3]: 8
- inhibition [7]: 81%
- MIC (Staphylococcus aureus [4]): 128 µg/mL (≈ 401 µM)
- logP [5]: 5.2

Compound: O=[N+]([O-])c1ccc(C2=Nc3cc(C(F)(F)F)ccc3SC2)cc1
- fold change (FC) [10]: 2
- fold change (FC) [8]: 16
- fold change (FC) [1]: > 8
- Activity (Staphylococcus aureus [6]): inactive
- fold change (FC) [2]: 2
- fold change (FC) [3]: > 32
- inhibition [7]: 69.7%
- fold change (FC) [9]: 8
- MIC (Staphylococcus aureus [4]): 32 µg/mL (≈ 94.6 µM)
- logP [5]: 3.9

Compound: COc1ccc(C2=Nc3ccccc3SC2)cc1
- fold change (FC) [8]: 4
- fold change (FC) [1]: > 8
- Activity (Staphylococcus aureus [6]): inactive
- fold change (FC) [3]: 16
- inhibition [7]: 19.5%
- fold change (FC) [9]: 2
- MIC (Staphylococcus aureus [4]): > 512 µg/mL
- logP [5]: 3.1

Compound: COc1cccc(C2=Nc3ccccc3SC2)c1
- fold change (FC) [1]: 4
- fold change (FC) [3]: 8
- MIC (Staphylococcus aureus [4]): 64 µg/mL (≈ 251 µM)

Compound: CCCOc1ccc(C2=CSc3ccccc3N2C)cc1
- Activity (Staphylococcus aureus [6]): inactive
- fold change (FC) [3]: 4
- inhibition [7]: 0%
- MIC (Staphylococcus aureus [4]): > 512 µg/mL

Compound: COc1ccc(C2CSc3ccccc3N2)cc1 (configuration not stated)
- fold change (FC) [8]: 4
- fold change (FC) [1]: 2
- Activity (Staphylococcus aureus [6]): inactive
- fold change (FC) [3]: 8
- inhibition [7]: 10.4%
- fold change (FC) [9]: 4
- MIC (Staphylococcus aureus [4]): > 128 µg/mL

Compound: COc1ccc(C2=Nc3cc(C(F)(F)F)ccc3SC2)cc1
- fold change (FC) [1]: 2
- fold change (FC) [3]: 8
- MIC (Staphylococcus aureus [4]): 64 µg/mL (≈ 198 µM)

Compound: COc1cc(C2=Nc3ccccc3SC2)cc(OC)c1OC
- fold change (FC) [8]: 4
- fold change (FC) [1]: 4
- Activity (Staphylococcus aureus [6]): inactive
- fold change (FC) [3]: 16
- inhibition [7]: 23.6%
- fold change (FC) [9]: 2
- MIC (Staphylococcus aureus [4]): 32 µg/mL (≈ 101 µM)

Compound: Fc1ccc(C2=Nc3ccccc3SC2)cc1
- fold change (FC) [8]: 2
- fold change (FC) [1]: 4
- Activity (Staphylococcus aureus [6]): inactive
- fold change (FC) [2]: 2
- fold change (FC) [3]: 16
- inhibition [7]: 0%
- fold change (FC) [9]: 2
- MIC (Staphylococcus aureus [4]): 64 µg/mL (≈ 263 µM)
- logP [5]: 3.2

Compound: O=S1(=O)C=C(c2ccc(Cl)cc2)Nc2ccccc21
- fold change (FC) [1]: 4
- fold change (FC) [3]: 2
- MIC (Staphylococcus aureus [4]): 128 µg/mL (≈ 439 µM)

Compound: CSc1ccc(C2CSc3ccccc3N2)cc1 (configuration not stated)
- fold change (FC) [8]: 8
- fold change (FC) [1]: > 8
- Activity (Staphylococcus aureus [6]): inactive
- fold change (FC) [3]: 16
- inhibition [7]: 28.2%
- fold change (FC) [9]: 8
- MIC (Staphylococcus aureus [4]): > 128 µg/mL
- logP [5]: 4.5

Compound: COc1ccc(C2=Nc3ccccc3SC2)cc1OC
- fold change (FC) [8]: 4
- fold change (FC) [1]: 4
- Activity (Staphylococcus aureus [6]): inactive
- fold change (FC) [2]: 2
- fold change (FC) [3]: 16
- inhibition [7]: 22.8%
- fold change (FC) [9]: 2
- MIC (Staphylococcus aureus [4]): 128 µg/mL (≈ 449 µM)

Compound: O=C(O)c1cn(C2CC2)c2cc(N3CCNCC3)c(F)cc2c1=O [CIPROFLOXACIN]
- MIC (Staphylococcus aureus [11]): 2 µg/mL (≈ 6.04 µM)
- MIC (Staphylococcus aureus [12]): 0.12 µg/mL (≈ 0.362 µM)
- MIC (Staphylococcus aureus [13]): 0.5 µg/mL (≈ 1.51 µM)

- fold change (FC) [1]: 4
- fold change (FC) [2]: 8
- MIC (Staphylococcus aureus [4]): 64 µg/mL (≈ 267 µM)
Compound: Cc1ccc(C2=Nc3ccccc3SC2)cc1

Compound: O=[N+]([O-])c1ccc(C2=Nc3ccccc3SC2)cc1
- fold change (FC) [1]: 2
- Activity (Staphylococcus aureus [6]): inactive
- fold change (FC) [3]: 2
- inhibition [7]: 19.6%
- MIC (Staphylococcus aureus [4]): > 128 µg/mL

Compound: COc1ccccc1C1=Nc2ccccc2SC1
- fold change (FC) [1]: 4
- Activity (Staphylococcus aureus [6]): inactive
- fold change (FC) [3]: 8
- inhibition [7]: 0%
- MIC (Staphylococcus aureus [4]): 64 µg/mL (≈ 251 µM)
- logP [5]: 2.9
